Assay results as given in ChEMBL document CHEMBL1142660, “Optimization and validation of a docking-scoring protocol; application to virtual screening for COX-2 inhibitors” (J Med Chem, 2005).

Experiments:
[1] = target: T1, Prostaglandin G/H synthase 2 (Homo sapiens) (UniProt P35354); assay: Inhibition of COX-2 in human immunoassay; set-up: concentration or dose not given beside the values
T1 sequence (whole entry): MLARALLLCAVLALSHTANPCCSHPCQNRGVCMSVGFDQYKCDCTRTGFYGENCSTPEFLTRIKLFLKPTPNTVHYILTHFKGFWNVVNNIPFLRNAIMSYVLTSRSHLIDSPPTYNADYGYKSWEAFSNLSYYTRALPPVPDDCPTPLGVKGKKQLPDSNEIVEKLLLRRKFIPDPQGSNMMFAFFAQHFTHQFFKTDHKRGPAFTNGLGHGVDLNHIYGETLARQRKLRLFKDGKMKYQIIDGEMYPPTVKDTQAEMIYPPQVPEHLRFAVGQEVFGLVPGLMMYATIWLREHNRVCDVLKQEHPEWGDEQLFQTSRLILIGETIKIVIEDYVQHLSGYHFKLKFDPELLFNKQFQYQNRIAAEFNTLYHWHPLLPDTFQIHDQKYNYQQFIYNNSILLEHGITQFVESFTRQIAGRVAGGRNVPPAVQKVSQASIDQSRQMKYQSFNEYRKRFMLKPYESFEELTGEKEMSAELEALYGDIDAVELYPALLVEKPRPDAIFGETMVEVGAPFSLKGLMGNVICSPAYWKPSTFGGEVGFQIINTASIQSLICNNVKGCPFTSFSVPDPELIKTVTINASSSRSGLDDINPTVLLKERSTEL
Procedure, shortened: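 Human COX-2 enzyme immunoassay kit, run per the manufacturer's instructions. Each compound was tested at a single concentration of 1 µM, and the read-out was percent inhibition of enzyme activity.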

[2] = target: Prostaglandin G/H synthase 1 (Homo sapiens) (UniProt P23219); assay: Inhibition of COX-1 in human immunoassay; set-up: concentration or dose not given beside the values
Chain of Prostaglandin G/H synthase 1 (Homo sapiens) (P23219 whole entry): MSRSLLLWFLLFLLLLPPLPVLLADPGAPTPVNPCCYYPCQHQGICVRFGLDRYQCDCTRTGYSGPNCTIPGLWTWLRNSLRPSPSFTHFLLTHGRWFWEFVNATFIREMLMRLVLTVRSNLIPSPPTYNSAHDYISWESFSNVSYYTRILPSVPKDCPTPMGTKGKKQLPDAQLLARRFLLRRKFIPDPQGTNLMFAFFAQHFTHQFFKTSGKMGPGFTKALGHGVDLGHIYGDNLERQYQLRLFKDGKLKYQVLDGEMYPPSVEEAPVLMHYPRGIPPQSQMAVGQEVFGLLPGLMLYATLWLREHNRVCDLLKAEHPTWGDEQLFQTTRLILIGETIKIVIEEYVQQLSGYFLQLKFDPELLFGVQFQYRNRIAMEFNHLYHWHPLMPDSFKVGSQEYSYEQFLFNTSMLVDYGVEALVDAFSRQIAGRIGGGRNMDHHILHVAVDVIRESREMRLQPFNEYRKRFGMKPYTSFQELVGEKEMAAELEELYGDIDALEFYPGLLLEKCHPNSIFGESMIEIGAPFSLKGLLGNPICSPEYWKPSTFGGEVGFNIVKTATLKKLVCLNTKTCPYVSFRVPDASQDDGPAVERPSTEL

SMILES	Enzyme inhibition [1]	Enzyme inhibition [2]
NS(=O)(=O)c1ccc(NC(=S)NC(=O)c2ccc(Cl)cc2Cl)cc1	22%	8%
NS(=O)(=O)c1ccc(CCNS(=O)(=O)c2ccc(Cl)cc2Cl)cc1	30%	23%
NS(=O)(=O)c1ccc(CCNC(=O)c2ccccc2Br)cc1	10%	46%
NS(=O)(=O)c1ccc(Cl)c(C(=O)Nc2cccc([N+](=O)[O-])c2)c1	57%	23%
NS(=O)(=O)c1ccc(CCNS(=O)(=O)c2ccccc2[N+](=O)[O-])cc1	22%	61%
Cc1onc(-c2ccccc2)c1C(=O)Nc1ccc(S(N)(=O)=O)cc1	48%	23%
NS(=O)(=O)c1ccc(N/C=C/C(=O)c2ccncc2)cc1	42%	11%

The remaining lines, values ahead:

Enzyme inhibition [1]	Enzyme inhibition [2]	SMILES
39%	38%	C/C(=N\Nc1ccc(S(N)(=O)=O)cc1)c1ccccn1
27%	14%	NS(=O)(=O)c1ccc(NC2=CC(=O)C(=O)c3ccccc32)cc1
29%	61%	NS(=O)(=O)c1ccc(Nc2nc(-c3ccccc3)cs2)cc1
54%	11%	NS(=O)(=O)c1ccc(NCc2cnc3ccccc3n2)cc1
60%	14%	CS(=O)(=O)c1cc(Nc2ccc(Br)cc2)ncn1
